{
  "source": "paper PMC8680456",
  "about": "(Advanced therapeutics, 2021)",
  "key": {"ABCA1": {"tested_on": "ABCA1", "assay": "ABCA1 and CD68 immunofluorescence in aortic roots", "type": "in vivo", "details": "LDLR KO mice, eight weeks of twice weekly injections, versus PBS control, n≥6", "how_it_was_run": "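LDLR KO male and female mice, obtained at 4 weeks, fed high-fat diet 14 weeks, then given tail-vein injections twice weekly for 8 weeks under isoflurane; PBS controls. Perfused with PBS and 2% paraformaldehyde; aortic roots sectioned. Blocked in TBST (0.1% Triton) with 10% horse serum 1 h RT; anti-CD68 (1:500) and anti-ABCA1 (1:1000) overnight 4 °C. Fluorescence pixel intensity quantified; two-factor ANOVA, Dunnett's vs PBS, n≥6.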"}, "RIP3": {"tested_on": "RIP3", "assay": "Liver toxicity by RIP3 expression", "details": "mouse, in vivo"}, "[1]": {"tested_on": "cholesterol-laden macrophages", "assay": "PA colocalization with cholesterol", "type": "cell-based", "details": "32 μM LXR or PA epitope equivalents, 24 hours"}, "[2]": {"assay": "Cleavage of niche-responsive LXR PAs", "type": "physicochemical", "details": "1 mM PA, 37 °C", "how_it_was_run": "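Linker-bearing PAs at 1 mM in PBS. ROS-linked: 250 μM H2O2 + 50 μM CuSO4. NDEC-linked: 10 mM TCEP. SPDP-linked: 10 mM TCEP or 10 mM DTT. PBS-only controls. Incubated at 37 °C, 5% CO2; sampled at 24 h, 4 and 7 days; stored −20 °C. LC-MS: C18 UPLC column at 40 °C, electrospray 4.7 kV, capillary 350 °C, 150–2000 m/z, 120,000 resolution.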"}},
  "data": [
    {"compound": "O=C(O)Cc1cccc(OCCCN(Cc2cccc(C(F)(F)F)c2Cl)CC(c2ccccc2)c2ccccc2)c1", "note": "[LXR, GW3965]", "values": [
      {"measurement": "ABCA1 expression relative to number of CD68+ macrophages", "setting": "ABCA1", "result": "significant increase in ABCA1 expression"},
      {"measurement": "liver toxicity by RIP3 expression", "setting": "RIP3", "result": "Liver toxicity was observed"},
      {"measurement": "confocal microscopy observation of cholesterol-laden macrophages", "setting": "[1]", "result": "appeared to be undergoing cell death"}
    ]},
    {"compound": "C16-VVAAEE-PEG4-K-PPPPP-K(Mtt) [ROS-LXR PA]", "values": [
      {"measurement": "PA cleavage after 1 week", "setting": "[2]; 250 μM H2O2 + 50 μM CuSO4 in PBS, 1 week, LC-MS", "result": "completely cleaved"}
    ]},
    {"compound": "C16-VVAAEE-PEG4-NDEC-K(LXR) [NDEC-LXR PA]", "values": [
      {"measurement": "PA cleavage by day 4", "setting": "[2]; 10 mM TCEP in PBS, day 4, LC-MS", "result": "complete cleavage"}
    ]}
  ]
}
